From ChEMBL document CHEMBL2424522, “Demonic axe-like conjugated alkynes in combating microbes” (2013)
Converted amounts (≈) assume the structure as drawn.

Key:
Format in all cases: functional
[1] = test system: Aspergillus flavus; test: Antifungal activity against Aspergillus flavus MTCC 277 at 100 ug/ml after 48 hrs by agar well diffusion method; conditions: MTCC 277, 48 h, read-out: IZ
Procedure, shortened: (§1)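 Test samples and DMSO controls incubated at 27 °C for 48 h. Inhibition zone diameter measured in mm. Three to four replicates per treatment.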

[2] = test system: Aspergillus niger; test: Antifungal activity against Aspergillus niger MTCC 344 at 100 ug/ml after 48 hrs by agar well diffusion method; conditions: MTCC 344, 48 h, read-out: IZ; procedure, shortened: as §1
[3] = test system: Saccharomyces cerevisiae; test: Antifungal activity against Saccharomyces cerevisiae MTCC 36 at 100 ug/ml after 48 hrs by agar well diffusion method; conditions: MTCC 36, 48 h, read-out: IZ; procedure, shortened: as §1
[4] = test system: Diutina rugosa; test: Antifungal activity against Candida rugosa NCIM 3462 at 100 ug/ml after 48 hrs by agar well diffusion method; conditions: NCIM 3462, 48 h, read-out: IZ; procedure, shortened: as §1
[5] = test system: Candida albicans; test: Antifungal activity against Candida albicans MTCC 227 at 100 ug/ml after 48 hrs by agar well diffusion method; conditions: MTCC 227, 48 h, read-out: IZ; procedure, shortened: as §1
[6] = test system: Aspergillus flavus; test: Antifungal activity against Aspergillus flavus MTCC 277 at 50 ug/ml after 48 hrs by agar well diffusion method; conditions: MTCC 277, 48 h, read-out: IZ; procedure, shortened: as §1
[7] = test system: Aspergillus niger; test: Antifungal activity against Aspergillus niger MTCC 344 at 50 ug/ml after 48 hrs by agar well diffusion method; conditions: MTCC 344, 48 h, read-out: IZ; procedure, shortened: as §1
[8] = test system: Saccharomyces cerevisiae; test: Antifungal activity against Saccharomyces cerevisiae MTCC 36 at 50 ug/ml after 48 hrs by agar well diffusion method; conditions: MTCC 36, 48 h, read-out: IZ; procedure, shortened: as §1
[9] = test system: Diutina rugosa; test: Antifungal activity against Candida rugosa NCIM 3462 at 50 ug/ml after 48 hrs by agar well diffusion method; conditions: NCIM 3462, 48 h, read-out: IZ; procedure, shortened: as §1
[10] = test system: Candida albicans; test: Antifungal activity against Candida albicans MTCC 227 at 50 ug/ml after 48 hrs by agar well diffusion method; conditions: MTCC 227, 48 h, read-out: IZ; procedure, shortened: as §1
[11] = test system: Klebsiella pneumoniae; test: Antibacterial activity against Klebsiella pneumoniae MTCC 618 by broth dilution method
Procedure, shortened: (§2)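 Broth dilution per NCCL standards; all phosphorus ylides and conjugated alkynes tested in vitro.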

[12] = test system: Pseudomonas aeruginosa; test: Antibacterial activity against Pseudomonas aeruginosa MTCC 741 by broth dilution method; procedure, shortened: as §2
[13] = test system: Escherichia coli; test: Antibacterial activity against Escherichia coli MTCC 443 by broth dilution method; procedure, shortened: as §2
[14] = test system: Staphylococcus epidermidis; test: Antibacterial activity against Staphylococcus epidermidis MTCC 435 by broth dilution method; procedure, shortened: as §2
[15] = test system: Staphylococcus aureus; test: Antibacterial activity against Staphylococcus aureus MTCC 96 by broth dilution method; procedure, shortened: as §2
[16] = test system: Bacillus subtilis; test: Antibacterial activity against Bacillus subtilis MTCC 441 by broth dilution method; procedure, shortened: as §2

Row | Compound | zone of inhibition at 100 µg/mL [1] [mm] | zone of inhibition at 100 µg/mL [2] [mm] | zone of inhibition at 100 µg/mL [3] [mm] | zone of inhibition at 100 µg/mL [4] [mm] | zone of inhibition at 100 µg/mL [5] [mm] | zone of inhibition at 50 µg/mL [6] [mm] | zone of inhibition at 50 µg/mL [7] [mm] | zone of inhibition at 50 µg/mL [8] [mm] | zone of inhibition at 50 µg/mL [9] [mm] | zone of inhibition at 50 µg/mL [10] [mm] | MIC [11] [µg/mL] | MIC [12] [µg/mL] | MIC [13] [µg/mL] | MIC [14] [µg/mL] | MIC [15] [µg/mL] | MIC [16] [µg/mL]
1 | N#CC#Cc1cc(F)c(Cl)nc1Cl | 25 | 24 | 10 | 11 | 16 | 20 | 20 | 0 | 0 | 11 | 12.5 (≈ 58.1 µM) | 100 (≈ 465 µM) | 100 (≈ 465 µM) | 25 (≈ 116 µM) | 12.5 (≈ 58.1 µM) | 6.25 (≈ 29.1 µM)
2 | CCOC(=O)C#Cc1ccc(Cl)nc1 | 25 | 29 | 29 | 15 | 20 | 20 | 25 | 25 | 10 | 15 | 6.25 (≈ 29.8 µM) | 0.78 (≈ 3.72 µM) | 100 (≈ 477 µM) | 50 (≈ 239 µM) | 1.56 (≈ 7.44 µM) | 6.25 (≈ 29.8 µM)
3 | Cc1ccccc1C#CC#N | 0 | 0 | 0 | 0 | 0 | 0 | 0 | 0 | 0 | 0 | > 150 | > 150 | > 150 | > 150 | > 150 | > 150
4 | CC(C)OC(=O)C#Cc1ccc(Cl)nc1 | 19 | 23 | 17 | 11 | 19 | 12 | 17 | 11 | 0 | 13 | 12.5 (≈ 55.9 µM) | 1.56 (≈ 6.97 µM) | 100 (≈ 447 µM) | 1.56 (≈ 6.97 µM) | 1.56 (≈ 6.97 µM) | 50 (≈ 224 µM)
5 | N#CC#Cc1cccnc1Cl | 39 | 30 | 11 | 29 | 28 | 35 | 26 | 0 | 23 | 23 | 12.5 (≈ 76.9 µM) | 0.78 (≈ 4.8 µM) | 100 (≈ 615 µM) | 50 (≈ 308 µM) | 6.25 (≈ 38.4 µM) | 3.12 (≈ 19.2 µM)
6 | N#CC#Cc1ccc(Cl)nc1 | 47 | 43 | 10 | 28 | 40 | 44 | 39 | 0 | 33 | 35 | 3.12 (≈ 19.2 µM) | 0.78 (≈ 4.8 µM) | 100 (≈ 615 µM) | 6.25 (≈ 38.4 µM) | 1.56 (≈ 9.6 µM) | 1.56 (≈ 9.6 µM)
